From ChEMBL document CHEMBL1123956, “Nitrosoureido nucleosides as potential inhibitors of nucleotide biosynthesis” (J Med Chem, 1988)
Where “and” joins values, the source holds several entries; their conditions need not be identical. Equal entries are not always repeated.

Columns and labels:
[1] = (§1) Half life was measured at pH 7; assay type: ADME
Procedure, shortened: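 Stability in pH 7 buffer, followed by HPLC; reported as half-life. The method is taken from an earlier paper.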

[2] = test system: HEp-2; assay: Inhibition of colony formation of H.Ep-2 cells; assay type: functional, cell-based; conditions: Homo sapiens, read-out: I50
Procedure, shortened: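 H.Ep.-2 cells exposed to drug over a 12-day period. Colony formation was scored against untreated controls, and I50 was taken as the concentration giving 50% inhibition.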

[3] = test system: L1210; assay: Inhibition of proliferation of L1210 cells; assay type: functional, cell-based; conditions: Mus musculus, read-out: I50
Procedure, shortened: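 L1210 cells in suspension culture with drug for 48 h. I50 was the concentration giving 50% inhibition of proliferation relative to controls.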

[4] = test system: Mus musculus; assay: Percent increase in life span of p388 leukemia induced mice was determined at a dose of 100 mg/kg upon ip administration on days 1-5; assay type: functional; conditions: route intraperitoneal
Procedure, shortened: (§2)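 Mice implanted with 10⁶ P388 leukemia cells were dosed intraperitoneally once daily on days 1-5 after implant. Activity is expressed as % increase in life span, and 30-day survivors were recorded.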

[5] = test system: Mus musculus; assay: Percent increase in life span of p388 leukemia induced mice was determined at a dose of 200 mg/kg upon ip administration on days 1-5; assay type: functional; conditions: route intraperitoneal; procedure, shortened: as §2
[6] = test system: L1210; assay: Number of cells present measured with the Coulter counter(concuM); assay type: functional, Mus musculus
Procedure, shortened: (§3)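 L1210 suspension cultures with agent for 30 min or 18 h, then a further 4 h with radiolabelled precursor. Cells were counted by Coulter counter and expressed as R, the count relative to the initial cell number (R = 1.0). R < 1.0 means a fall below the starting number; R > 1.0 means proliferation.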

[7] = test system: L1210; assay: Size distribution of cells; assay type: functional, Mus musculus
Procedure, shortened: (§4)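 L1210 suspension cultures with agent for 30 min or 18 h, then a 4-h labelling period. Size distribution was measured on a Model ZH Coulter Counter. The value is the instrument setting at the peak of cell size; higher settings mean larger cells.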

[8] = test system: L1210; assay: Size distribution of cells (concuM); assay type: functional, Mus musculus; procedure, shortened: as §4
[9] = test system: L1210; assay: Number of cells present measured with the Coulter counter; assay type: functional, Mus musculus; procedure, shortened: as §3
[10] = test system: L1210; assay: percent synthesis of RNA in L1210 cells when incubated with compound for 18 h using […] as radioligand; assay type: functional, Mus musculus
Procedure, shortened: (§5)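 RNA synthesis in L1210 suspension cultures preincubated with agent for 30 min or 18 h. [5-3H]Urd was then added, and incorporation into RNA was sampled hourly over 4 h. Values are 4-h incorporation as % of untreated control.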

[11] = test system: L1210; assay: percent synthesis of DNA in L1210 cells when incubated with the compound for 30 min using […] as radioligand; assay type: functional, Mus musculus
Procedure, shortened: (§6)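 DNA synthesis in L1210 suspension cultures preincubated with agent for 30 min or 18 h. [3H]dThd was then added to the medium, and incorporation into DNA was sampled at 1-h intervals over 4 h. Values are for the 4-h labelling period, as % of untreated control.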

[12] = test system: L1210; assay: percent synthesis of RNA in L1210 cells when incubated with compound for 18 h using […] as radioligand (conc umol); assay type: functional, Mus musculus; procedure, shortened: as §5
[13] = test system: L1210; assay: percent synthesis of RNA in L1210 cells when incubated with compound for 30 min using […] as radioligand; assay type: functional, Mus musculus; procedure, shortened: as §5
[14] = test system: L1210; assay: percent synthesis of protein in L1210 cells when incubated with the compound for 18 hr using [3H]-L-Leu as radioligand; assay type: functional, Mus musculus
Procedure, shortened: (§7)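 Protein synthesis in L1210 suspension cultures preincubated with agent for 30 min or 18 h. [4,5-3H]-L-leucine was then added, and incorporation into protein was sampled hourly over 4 h. Values are 4-h incorporation as % of untreated control.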

[15] = test system: L1210; assay: percent synthesis of protein in L1210 cells when incubated with the compound for 18 hr uusing [3H]-L-Leu as radioligand; assay type: functional, Mus musculus; procedure, shortened: as §7
[16] = test system: L1210; assay: percent synthesis of DNA in L1210 cells when incubated with the compound for 18 h using […] as radioligand; assay type: functional, Mus musculus; procedure, shortened: as §6
[17] = test system: Mus musculus; assay: Percent increase in life span of p388 leukemia induced mice was determined at a dose of 25 mg/kg upon ip administration on days 1-5; assay type: functional; conditions: route intraperitoneal; procedure, shortened: as §2
[18] = test system: L1210; assay: percent synthesis of protein in L1210 cells when incubated with the compound for 30 min using [3H]L-Leu as radioligand; assay type: functional, Mus musculus; procedure, shortened: as §7
[19] = as §1; assay type: ADME; remark: listed apart in the source
Procedure, shortened: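 Stability in pH 7 buffer, with decomposition followed by HPLC and the half-life taken from it.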

[20] = test system: L1210; assay: Number of cells present measured with the Coulter counter at 25 uM conc.; assay type: functional, Mus musculus; procedure, shortened: as §3
[21] = test system: L1210; assay: Number of cells present measured with the Coulter counter at 50 uM conc.; assay type: functional, Mus musculus; procedure, shortened: as §3
[22] = test system: L1210; assay: Size distribution of cells at 10 uM conc.; assay type: functional, Mus musculus; procedure, shortened: as §4
[23] = test system: L1210; assay: Size distribution of cells at 25 uM conc.; assay type: functional, Mus musculus; procedure, shortened: as §4
[24] = test system: L1210; assay: Size distribution of cells at 50 uM conc.; assay type: functional, Mus musculus; procedure, shortened: as §4
[25] = test system: L1210; assay: Number of cells present measured with the Coulter counter at 10 uM conc.; assay type: functional, Mus musculus; procedure, shortened: as §3
[26] = test system: L1210; assay: percent synthesis of DNA in L1210 cells when incubated with the compound for 30 min using […] as radioligand at 50 uM conc.; assay type: functional, Mus musculus; procedure, shortened: as §6
[27] = test system: L1210; assay: percent synthesis of DNA in L1210 cells when incubated with the compound for 18 h using […] as radioligand at 50 uM conc.; assay type: functional, Mus musculus; procedure, shortened: as §6
[28] = test system: L1210; assay: percent synthesis of DNA in L1210 cells when incubated with the compound for 18 hr using […] as radioligand at 25 uM conc.; assay type: functional, Mus musculus; procedure, shortened: as §6
[29] = test system: L1210; assay: percent synthesis of DNA in L1210 cells when incubated with the compound for 30 min using […] as radioligand at 10 uM conc.; assay type: functional, Mus musculus; procedure, shortened: as §6
[30] = test system: L1210; assay: percent synthesis of DNA in L1210 cells when incubated with the compound for 30 min using […] as radioligand at 25 uM conc.; assay type: functional, Mus musculus; procedure, shortened: as §6
[31] = test system: L1210; assay: percent synthesis of protein in L1210 cells when incubated with the compound for 30 min using [3H]L-Leu as radioligand at 10 uM conc.; assay type: functional, Mus musculus; procedure, shortened: as §7
[32] = test system: L1210; assay: percent synthesis of protein in L1210 cells when incubated with the compound for 30 min using [3H]L-Leu as radioligand at 25 uM conc.; assay type: functional, Mus musculus; procedure, shortened: as §7
[33] = test system: L1210; assay: percent synthesis of protein in L1210 cells when incubated with the compound for 30 min using [3H]L-Leu as radioligand at 50 uM conc.; assay type: functional, Mus musculus; procedure, shortened: as §7
[34] = test system: L1210; assay: percent synthesis of RNA in L1210 cells when incubated with compound for 18 h using […] as radioligand at 10 uM conc.; assay type: functional, Mus musculus; procedure, shortened: as §5
[35] = test system: L1210; assay: percent synthesis of RNA in L1210 cells when incubated with compound for 18 hr using […] as radioligand at 25 uM conc.; assay type: functional, Mus musculus; procedure, shortened: as §5
[36] = test system: L1210; assay: percent synthesis of RNA in L1210 cells when incubated with compound for 18 hr using […] as radioligand at 50 uM conc.; assay type: functional, Mus musculus; procedure, shortened: as §5
[37] = test system: L1210; assay: percent synthesis of RNA in L1210 cells when incubated with compound for 30 min using […] as radioligand at 10 uM conc.; assay type: functional, Mus musculus; procedure, shortened: as §5
[38] = test system: L1210; assay: percent synthesis of RNA in L1210 cells when incubated with compound for 30 min using [3H]dThd as radioligand at 25 uM conc.; assay type: functional, Mus musculus; conditions: in the assay text read “[5-3H]Urd” for “[3H]dThd”; procedure, shortened: as §5
[39] = test system: L1210; assay: percent synthesis of RNA in L1210 cells when incubated with compound for 30 min using [3H]dThd as radioligand at 50 uM conc.; assay type: functional, Mus musculus; conditions: in the assay text read “[5-3H]Urd” for “[3H]dThd”; procedure, shortened: as §5
[40] = test system: L1210; assay: percent synthesis of protein in L1210 cells when incubated with the compound for 18 hr using [3H]-L-Leu as radioligand at 10 uM conc.; assay type: functional, Mus musculus; procedure, shortened: as §7
[41] = test system: L1210; assay: percent synthesis of protein in L1210 cells when incubated with the compound for 18 hr using [3H]-L-Leu as radioligand at 25 uM conc.; assay type: functional, Mus musculus; procedure, shortened: as §7
[42] = test system: L1210; assay: percent synthesis of protein in L1210 cells when incubated with the compound for 18 hr using [3H]-L-Leu as radioligand at 50 uM conc.; assay type: functional, Mus musculus; procedure, shortened: as §7
[43] = test system: L1210; assay: percent synthesis of DNA in L1210 cells when incubated with the compound for 18 h using [3H]dUrd as radioligand at 10 uM conc.; assay type: functional, Mus musculus; conditions: in the assay text read “[3H]dThd” for “[3H]dUrd”; procedure, shortened: as §6

Structure (SMILES): CN(N=O)C(=O)Nc1ccc(NC(=O)C2OC(n3ccc(=O)[nH]c3=O)C(O)C2O)cc1 (stereo not drawn)
- half-life [1]: 2 h
- IC50 [2]: 33 µM
- IC50 [3]: > 90 µM
- ILS at 100 mg/kg [4]: 56%

Structure (SMILES): Cc1cn(C2CC(O)C(C(=O)NCCN(N=O)C(=O)Nc3ccccc3)O2)c(=O)[nH]c1=O (stereo not drawn)
- half-life [1]: 0.7 h
- IC50 [2]: 90 µM
- IC50 [3]: > 90 µM
- ILS at 200 mg/kg [5]: 14%

Structure (SMILES): O=NN(CCCl)C(=O)NCC1OC(n2ccc(=O)[nH]c2=O)CC1O (stereo not drawn)
- half-life [1]: 4 h
- IC50 [2]: 14 µM
- Cell no [6]: 0.54
- Cell size [7]: 60 and 82.5 and 75
- Cell size [8]: 67.5 and 65 and 82.5
- IC50 [3]: 12 µM
- Cell no [9]: 1.06 and 1.08 and 1.09 and 0.77 and 0.99
- Control [10]: 554% and 276%
- Control [11]: 98% and 103% and 100%
- Control [12]: 455%
- Control [13]: 87% and 79% and 80%
- Control [14]: 474% and 254%
- Control [15]: 658%
- Control [16]: 189% and 192% and 152%
- ILS at 25 mg/kg [17]: 191%
- Control [18]: 96% and 92% and 95%

Structure (SMILES): O=NN(C(=O)NC1CCCCC1)C1CCCCC1
- T1/2 [19]: 0.875 h

Structure (SMILES): Cc1cn(C2CC(O)C(CNC(=O)N(CCCl)N=O)O2)c(=O)[nH]c1=O (stereo not drawn)
- half-life [1]: 6 h
- IC50 [2]: 10 µM
- Cell no [20]: 1.08 and 0.92
- Cell no [21]: 1.06 and 0.64
- Cell size [22]: 60 and 80
- Cell size [23]: 57.5 and 80
- Cell size [24]: 55 and 85
- IC50 [3]: 5 µM
- Cell no [25]: 1.08 and 1.21
- Control [26]: 85%
- Control [27]: 147%
- Control [28]: 171%
- Control [29]: 108%
- Control [30]: 98%
- Control [31]: 83%
- Control [32]: 99%
- Control [33]: 111%
- Control [34]: 217%
- Control [35]: 374%
- Control [36]: 539%
- Control [37]: 85%
- Control [38]: 88%
- Control [39]: 87%
- Control [40]: 257%
- Control [41]: 455%
- Control [42]: 597%
- Control [43]: 145%
- ILS at 25 mg/kg [17]: 135%
